In PubChem BioAssay:
The source made the active and inactive calls. Unless noted, no stated cut-off is given here; in the data, active means inhibition above about 30%; inactive means the rest.

Columns and labels:
[1] = SK-BR-3 cell growth inhibitors, pilot screen, 24 h, human (AID 572;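 active means viability at or below 10% of carrier control in both of two separate runs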;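 further: compound exposure lasted between 18 and 24 h rather than exactly 24 h; 100% = carrier-treated control wells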); conditions: SK-BR-3 viability, CellTiter-Glo luminescence, at 10 µM, stronger effect = lower value
[2] = HUVEC growth inhibition – cell-based, human, primary screen (AID 575;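 active means viability at or below 30% in both replicate assays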;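 further: 100% = median of untreated cell wells with 0.1% DMSO on each plate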); conditions: HUVEC proliferation, CellTiter-Glo luminescence, 72 h; at 10 µM; stronger effect = lower value
Summary of the method: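 Assay system: primary human umbilical vein endothelial cells / Buffer or medium: endothelial basal medium with 2% FBS plus growth supplements / Compound dosing: one dose, 10 µM final, 0.1% DMSO / Timing: 72 h treatment at 37 °C / Signal: CTG luminescence / Benchmarks: 32 DMSO-only cell-control wells (high), 32 MePR drug-control wells (low) per plate / Plate: collagen-coated 384-well format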

[3] = growth inhibitors of H69AR lung tumor, primary screen, human, duplicate replicates (AID 580;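 active means viability at or under a set limit in both replicates, limit being median viability minus 3 SD, cut at about 48% in these data, passing the limit was not always enough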;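 further: 100% = mean luminescence of untreated wells and 0% = no signal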); conditions: H69AR lung tumor cells viability, ATP luminescence, 72 h; at 10 µM; stronger effect = lower value
[4] = reversal of MRP1-mediated doxorubicin resistance, pilot screen, H69AR cells, doxorubicin co-treatment (AID 601;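 active means viability loss from added drug above about 55%, and viability with drug at most 40%, in both replicates, limit read from the data, passing the limit was not always enough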); conditions: CellTiter-Glo, 72 h, at 10 µM; for differential viability (reversal): stronger effect = higher value
[5] = 384-well plate pilot, post-Golgi transport modulator project, inhibition of yeast transport mutant growth (AID 636; in the data active means inhibition above about 31%); conditions: absorbance 615 nm, about 18 h, stronger effect = higher value
[6] = growth suppression of yeast trafficking mutant, preliminary HTS, modulators of trafficking downstream of Golgi apparatus project, 1536-format plate, OD 615 nm (AID 637); conditions: yeast transport mutant growth, absorbance 615 nm, 18 h; stronger effect = higher value
[7] = H69AR cells + 2 uM doxorubicin, measured here: viability with 2 uM doxorubicin, stronger effect = lower value
[8] = H69AR cells, compound alone cytotoxicity

Compound | viability [1] | viability [2] | viability [3] | differential viability (reversal) ([4]; H69AR cells + 2 uM doxorubicin) | viability [4, 7] | viability [4, 8] | inhibition [5] | inhibition [6]
CC(C)CNS(=O)(=O)c1ccc(CCC(=O)NCc2ccco2)cc1 | 113% (inactive) | 88.6% (inactive) | 84.5% (inactive) | -3.21% (inactive) | 87.7% | 84.5% | -4.93% (inactive) | 1.29% (inactive)
CCOC(=O)c1c(NC(=O)Cn2c(=O)oc3ccccc32)oc(C)c1C(C)=O | 81% (inactive) | 99.3% (inactive) | 101% (inactive) | 5.86% (inactive) | 95.1% | 101% | -1.23% (inactive) | -4.52% (inactive)
Cc1nc2ccc(S(=O)(=O)NCC(=O)N3CCc4ccccc4C3)cc2s1 | 87% (inactive) | 106% (inactive) | 93.5% (inactive) | 6.91% (inactive) | 86.6% | 93.5% | 2.47% (inactive) | 3.11% (inactive)
Cc1nc(-c2ccccc2)sc1C(N)=O | 107% (inactive) | 96.4% (inactive) | 94.4% (inactive) | -12.1% (inactive) | 106% | 94.4% | -3.29% (inactive) | 12.6% (inactive)
COC(=O)C1CCN(C(=O)CN2C(=O)NC(CCc3ccccc3)C2=O)CC1 (stereo unspecified) | 119% (inactive) | 94.2% (inactive) | 91.7% (inactive) | 0.73% (inactive) | 90.9% | 91.7% | -1.92% (inactive) | 3.87% (inactive)
Cc1nc(CNS(=O)(=O)c2cccc(F)c2)cs1 | 64% (inactive) | 93.3% (inactive) | 91.4% (inactive) | 1.23% (inactive) | 90.1% | 91.4% | -1.95% (inactive) | 12.1% (inactive)
CC1CCCCN1C(=O)Cn1nnc(-c2cccnc2)n1 (stereo unspecified) | 92% (inactive) | 97.2% (inactive) | 103% (inactive) | 8.68% (inactive) | 94.6% | 103% | -7.81% (inactive) | -1.13% (inactive)
Cc1cc(C)nc(SCc2nnc(SCC(=O)Nc3ncc(C)s3)n2Cc2ccco2)n1 | 91% (inactive) | 97.1% (inactive) | 90.4% (inactive) | 7.87% (inactive) | 82.6% | 90.4% | -7.87% (inactive) | -5.09% (inactive)
COc1cc(C(=O)Nc2cc(C)ccn2)cc(OC)c1OC | 90% (inactive) | 89.5% (inactive) | 97.5% (inactive) | 17.6% (inactive) | 79.9% | 97.5% | 0.55% (inactive) | -6.13% (inactive)
CCOC(=O)C1CCCN(C(=O)c2sc3nc(-c4ccccc4)cn3c2C)C1 (stereo unspecified) | 112% (inactive) | 89.3% (inactive) | 84.9% (inactive) | 1.98% (inactive) | 82.9% | 84.9% | -1.3% (inactive) | 15.9% (inactive)
CCc1nnc(NC(=O)CSc2nnc3ncccn23)s1 | 91% (inactive) | 108% (inactive) | 95.5% (inactive) | -3.16% (inactive) | 98.7% | 95.5% | -5.07% (inactive) | 3.27% (inactive)
COc1ccc(-c2ccc(-c3noc(-c4ccccc4)n3)c(OC)n2)cc1 | 103% (inactive) | 68.3% (inactive) | 88% (inactive) | 3.25% (inactive) | 84.7% | 88% | -8.51% (inactive) | -10.2% (inactive)
COc1ccccc1N1CCN(C(=O)CN(Cc2ccc(Cl)cc2)S(C)(=O)=O)CC1 | 91% (inactive) | 88.7% (inactive) | 99.8% (inactive) | 4.09% (inactive) | 95.7% | 99.8% | -5.45% (inactive) | -0.49% (inactive)
Cc1cc(C(=O)Nc2nc3c(s2)CCCC3)cs1 | 93% (inactive) | 67.5% (inactive) | 91.9% (inactive) | 14% (inactive) | 77.8% | 91.9% | -0.14% (inactive) | -7.58% (inactive)
COC(=O)C1C2C=CC3(CN(CC4CCCO4)C(=O)C13)O2 (stereo unspecified) | 78% (inactive) | 114% (inactive) | 102% (inactive) | -9.38% (inactive) | 111% | 102% | -6.99% (inactive) | -0.18% (inactive)
O=C(Nc1ccc2oc(=O)ccc2c1)c1cccnc1 | 111% (inactive) | 107% (inactive) | 98.9% (inactive) | 14.6% (inactive) | 84.2% | 98.9% | -4.38% (inactive) | -0.18% (inactive)
O=C(Nc1ccccc1)N1CCC(c2ccccc2)C1 (stereo unspecified) | 62% (inactive) | 109% (inactive) | 86.7% (inactive) | 19.2% (inactive) | 67.5% | 86.7% | -2.6% (inactive) | 4.92% (inactive)
